The subject of test [1] is HCT-116. The test can be described thus: Cytotoxicity against human HCT116 cells assessed as cell viability at 15 uM after 48 hrs by MTT assay relative to control. It counts as functional. As to conditions: HCT-116, 48 h, read-out: Activity. The method in brief: (§1)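 HCT116 cells seeded in 24-well plates two days prior, treated 48 h in fresh complete medium (DMSO ≤0.5% v/v; DMSO-only control); MTT 0.5 mg/ml final added for last hour, formazan dissolved in DMSO:ethanol 50:50, A570 minus A690; viability as % of control; IC50 from 2.5–20 range dose-response; mean ± SEM of 4 independent experiments.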
Background: Tetrazolium assays rely on reduction of a dye to a coloured formazan, in cell work by metabolically active cells.

In test [2] the test system is HCT-116. Description: Cytotoxicity against human HCT116 cells assessed as cell viability at 10 uM after 48 hrs by MTT assay relative to control. In kind it is functional. As to conditions: HCT-116, 48 h, read-out: Activity. The method in brief:
as §1

The subject of test [3] is HCT-116. Description: Cytotoxicity against human HCT116 cells assessed as cell viability after 48 hrs by MTT assay. As to conditions: HCT-116, 48 h. It counts as functional, cell-based. The method in brief:
as §1

Test [4] relates to HCT-116. Description: Cytotoxicity against human HCT116 cells assessed as cell viability at 30 uM after 48 hrs by MTT assay relative to control. In kind it is functional. As to conditions: HCT-116, 48 h, read-out: Activity. A digest of the protocol: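 HCT116 cells grown in RPMI 1640 with 6% FBS, 0.1 mM sodium pyruvate and 10 mM HEPES at 37 °C in 5% CO2, seeded at 70 000 cells/mL two days before treatment. Exposure 48 h in fresh complete medium, DMSO ≤0.5% (v/v), DMSO-only controls. MTT (0.5 mg/ml final) added for the last hour, formazan dissolved in DMSO:ethanol 50:50, A570 minus A690. Viability given as % of control; mean ± SEM of 4 independent experiments; Student's t-test.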

For test [5], the system named is HCT-116. Description: Cell cycle arrest in human HCT116 cells assessed as accumulation at S and G2/M phase at 15 uM after 48 hrs by flow cytometry analysis. In kind it is functional, cell-based. A digest of the protocol:
(§2)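 HCT116 cells (RPMI 1640, 6% FBS, 37 °C, 5% CO2) seeded two days ahead, exposed 48 h; floating plus attached cells collected by trypsinization, fixed in 70% ethanol at 4 °C 15 min, stained with PI/RNase A at 37 °C 15 min; ≥40 000 single cells counted by flow cytometry; phases fitted by Watson Pragmatic model; 3 independent experiments.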
On the technique in general: Flow cytometry measures light scatter and fluorescence of single cells or particles in a stream.

The subject of test [6] is HCT-116. Description: Induction of morphological changes in human HCT116 cells assessed as floating cells at 15 to 100 uM after 48 hrs by microscopic analysis. It counts as functional, cell-based.
The subject of test [7] is HCT-116. The test can be described thus: Induction of apoptosis in human HCT116 cells assessed as cleavage of PARP1 at 5 to 10 uM after 48 hrs by Western blot analysis. In kind it is functional, cell-based. A digest of the protocol:
(§3)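 Cells seeded two days before 48 h exposure; floating and attached cells harvested, lysed in ice-cold RIPA with PMSF, phosphatase and protease inhibitors; 20 µg protein by SDS-PAGE, PVDF transfer, milk blocking, primary antibody (p53 DO-1, p27 C-19, PARP-1 F-2) overnight, HRP secondary, chemiluminescence; band intensity quantified, β-actin loading control.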
A general note: Immunoblotting shows a protein as a band on a membrane.

For test [8], the system named is HCT-116. Description: Cell cycle arrest in human HCT116 cells assessed as accumulation at sub-G1 phase at 5 to 10 uM after 48 hrs by flow cytometry analysis. It counts as functional, cell-based. The method in brief:
as §2

For test [9], the system named is HCT-116. Description: Cell cycle arrest in human HCT116 cells assessed as accumulation at S and G2/M phase at IC50 after 48 hrs by flow cytometry analysis. It counts as functional, cell-based. The method in brief:
as §2

For test [10], the system named is HCT-116. The test can be described thus: Cell cycle arrest in human HCT116 cells assessed as accumulation at S and G2/M phase at 5 to 10 uM after 48 hrs by flow cytometry analysis. It counts as functional, cell-based. The method in brief:
as §2

The subject of test [11] is HCT-116. The test can be described thus: Cell cycle arrest in human HCT116 cells assessed as increase of p27 expression at 5 to 10 uM after 48 hrs by Western blot analysis. In kind it is functional, cell-based. The method in brief: as §3
In test [12] the test system is HCT-116. Description: Induction of morphological changes in human HCT116 cells assessed as floating cells at 10 to 100 uM after 48 hrs by microscopic analysis. It counts as functional, cell-based.
In test [13] the test system is HCT-116. The test can be described thus: Induction of apoptosis in human HCT116 cells assessed as nuclear condensation after 48 hrs by fluorescence microscopic analysis. In kind it is functional, cell-based. A digest of the protocol: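 After 48 h exposure, floating and attached cells harvested, fixed in 4% paraformaldehyde 15 min at room temperature, cytospun onto polylysine slides, Hoechst-stained; apoptotic fraction = condensed nuclei over total nuclei, >500 cells per slide counted by fluorescence microscopy; mean ± SEM of ≥3 independent experiments.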

Test [14] has as its system HCT-116. The test can be described thus: Cell cycle arrest in human HCT116 cells assessed as increase of p53 expression at 5 to 10 uM after 48 hrs by Western blot analysis. In kind it is functional, cell-based. A digest of the protocol:
as §3

Test [15] relates to HCT-116. The test can be described thus: Cell cycle arrest in human HCT116 cells assessed as accumulation at S and G2/M phase at 10 to 15 uM after 48 hrs by flow cytometry analysis. It counts as functional, cell-based. A digest of the protocol: as §2
Test [16] deals with HCT-116. The test can be described thus: Induction of apoptosis in human HCT116 cells assessed as cleavage of PARP1 at 10 to 15 uM after 48 hrs by Western blot analysis. It counts as functional, cell-based. A digest of the protocol: as §3
Test [17] deals with HCT-116. Description: Cell cycle arrest in human HCT116 cells assessed as accumulation at sub-G1 phase at 10 to 15 uM after 48 hrs by flow cytometry analysis. In kind it is functional, cell-based. The method in brief:
as §2

The source made the active and inactive calls. No cut-off for these calls is given here.

The IC50 is the midpoint of a concentration-inhibition curve.

Consider `COc1ccc(/C=C/C(=O)c2ccccc2O)cc1`, for which, in [1], the viability at 15 µM turned out to be 89.1%.

Regarding `O=c1c(O)c(-c2ccc(F)cc2)oc2ccccc12`, in [1], the viability at 15 µM was found to be 49.2%. Further, in test [2], the viability at 10 µM turned out to be 61.1%. Further, in [3], the IC50 was determined as 14.4 µM.

On to `Cc1ccc(-c2oc3ccccc3c(=O)c2O)cc1`, for which the viability at 15 µM in test [1] came to 59.3%.

As for `COc1ccc(-c2oc3ccccc3c(=O)c2O)cc1`, the viability at 15 µM in test [1] is 96%.

As for `COc1cccc(/C=C/C(=O)c2ccccc2O)c1`, the viability at 15 µM in [1] worked out at 89.6%.

In the case of `O=C(/C=C/c1cccc(F)c1)c1ccccc1O`, the viability at 15 µM in test [1] is 45.3%. The viability at 10 µM in test [2] was 90.2%. Further, the IC50 in [3] was 14.5 µM.

Consider `O=c1c(O)c(-c2ccc(O)c(O)c2)oc2cc(O)cc(O)c12` [QUERCETIN], for which the viability at 30 µM in test [4] turned out to be 59.7%.

Consider `O=c1c(O)c(-c2ccc(Cl)cc2)oc2ccccc12`, for which the viability at 15 µM in [1] is 38%. Further, the viability at 10 µM in [2] was 40.8%. For the same compound, in test [3], the IC50 stood at 6.8 µM.

Turning to `O=c1c(O)c(-c2cccc(F)c2)oc2ccccc12`, the viability at 15 µM in test [1] came to 45.9%. In addition, in test [2], the viability at 10 µM was found to be 60.9%. In addition, the IC50 in test [3] amounted to 13 µM.

For `O=C(/C=C/c1ccc(C(F)(F)F)cc1)c1ccccc1O`, in [5], the outcome was inactive. In addition, in test [1], the viability at 15 µM came to 85.1%. Further, the result in [6] was Active.

With `COc1ccccc1-c1oc2ccccc2c(=O)c1O`, the viability at 15 µM in test [1] came out at 89.1%.

As for `O=C(/C=C/c1ccc(F)cc1)c1ccccc1O`, the viability at 15 µM in test [1] worked out at 74.9%. In test [2], the viability at 10 µM stood at 85.2%. For the same compound, the IC50 in test [3] is 20.5 µM.

As to `Cc1ccc(/C=C/C(=O)c2ccccc2O)cc1`, in [1], the viability at 15 µM amounted to 89.1%.

With `COc1ccc(OC)c(-c2oc3ccccc3c(=O)c2O)c1`, in test [1], the viability at 15 µM turned out to be 76.6%.

With `COc1cccc(-c2oc3ccccc3c(=O)c2O)c1`, the viability at 15 µM in test [1] worked out at 39.5%.

`Cc1cccc(-c2oc3ccccc3c(=O)c2O)c1`: in test [1], the viability at 15 µM stood at 38.7%.

For `O=C(/C=C/c1ccc(Br)cc1)c1ccccc1O`, the viability at 15 µM in test [1] came out at 68.4%. Further, the viability at 10 µM in [2] came out at 85.5%. Also, in test [3], the IC50 worked out at 19.1 µM.

As to `COc1cccc(/C=C/C(=O)c2ccccc2O)c1O`, the viability at 15 µM in test [1] is 84.7%.

As for `O=c1c(O)c(-c2cccc(Cl)c2)oc2ccccc12`, the viability at 15 µM in [1] stood at 32.9%. Moreover, the viability at 10 µM in test [2] came to 43.8%. Besides, in [3], the IC50 came out at 8.1 µM.

As to `O=c1c(O)c(-c2ccc(Br)cc2)oc2ccccc12`, the viability at 15 µM in test [1] turned out to be 29.2%. Besides, the outcome in [7], in test [8], in test [9], in [10], in [11] and in test [12] was Active. Also, the result in [14] was Active. Further, the viability at 10 µM in test [2] is 32.8%. Also, in test [3], the half-maximal inhibitory concentration (IC50) amounted to 4.6 µM. In addition, the Activity entry in test [13] was “Dose-dependent effect”.

As for `O=C(/C=C/c1cccc(Cl)c1)c1ccccc1O`, the viability at 15 µM in [1] was 37.5%. In addition, the viability at 10 µM in test [2] turned out to be 75.8%. In addition, the concentration for half-maximal inhibition (IC50) in test [3] is 13.2 µM.

With `O=C(/C=C/c1ccc(Cl)cc1)c1ccccc1O`, the viability at 15 µM in test [1] came to 69.1%. Moreover, the viability at 10 µM in test [2] was 84.8%. Moreover, the IC50 in test [3] amounted to 20.9 µM.

Regarding `COc1cc(OC)c(/C=C/C(=O)c2ccccc2O)c(OC)c1`, in test [1], the viability at 15 µM worked out at 91.1%.

`O=C(/C=C/c1ccccc1)c1ccccc1O` [2'-HYDROXYCHALCONE]: in [1], the viability at 15 µM came to 91.7%.

Regarding `O=c1c(O)c(-c2cccc(Br)c2)oc2ccccc12`, in test [1], the viability at 15 µM turned out to be 29.2%. The viability at 10 µM in test [2] was 37.6%. Also, the IC50 in test [3] was 7.5 µM.

Consider `COc1cc(-c2oc3ccccc3c(=O)c2O)cc(OC)c1OC`, for which, in [1], the viability at 15 µM came out at 70%.

Turning to `COc1ccc(-c2oc3ccccc3c(=O)c2O)cc1OC` [3-HYDROXY-3',4'-DIMETHOXYFLAVONE], the viability at 15 µM in [1] came out at 78.1%.

Take `Cc1cccc(/C=C/C(=O)c2ccccc2O)c1`: the viability at 15 µM in [1] worked out at 85.9%.

Consider `O=C(/C=C/c1cccc(Br)c1)c1ccccc1O`, for which, in test [1], the viability at 15 µM was 29.6%. Further, the outcome in [9], in test [15], in [16], in test [17] and in [6] was Active. The viability at 10 µM in [2] stood at 48.4%. In test [3], the IC50 was 10.9 µM. Moreover, the Activity result in [13] was “Dose-dependent effect”.

`O=c1c(O)c(-c2ccccc2)oc2ccccc12` [FLAVONOL]: the viability at 15 µM in test [1] was 64.6%.

For the compound `COc1cc(/C=C/C(=O)c2ccccc2O)cc(OC)c1OC`, the viability at 15 µM in [1] is 83.7%.

(Values after ChEMBL document CHEMBL2401708, “Superior anticancer activity of halogenated chalcones and flavonols over the natural flavonol quercetin” (Eur J Med Chem, 2013).)
